Experimental findings from ChEMBL document CHEMBL1124382, “Synthesis and radioprotective activity of dipeptide cysteamine and cystamine derivatives” (J Med Chem, 1989) are described below.

Values joined by “and” are separate entries in the source; they are usually repeats but may differ in a detail not shown here. Equal values may be shown once.

Series [1] has as its system Mus musculus. The series can be described thus: The compound was tested for radioprotective activity (DRF) in mice 15 min before whole body irradiation with value in braces indicating the administered dose in mg/Kg.
Series [2] can be described thus: The compound was tested for toxicity in mice, expressed as LD50. In kind it is organism-based. The following applies: in vivo. The method, boiled down: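 Three-month-old inbred albino CXVII mice (about 25 g) received compounds dissolved in distilled water by intraperitoneal injection. A preliminary study set the dose range. Five groups of 10 mice then each received a different dose within that range. LD50 was derived by probit analysis.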

The test system of series [3] is Mus musculus. The series is described as follows: The compound was tested for radioprotective activity (DRF) in mice 2 hours before whole body irradiation with value in braces indicating the administered dose in mg/Kg.

For the compound `CC(=O)SCCNC(=O)CNC(=O)[C@@H](C)N`, the DRF in the series with Mus musculus [1] was 1.55 and 1; in the series on Mus musculus [3], 1. The same compound returned an LD50 in series [2] of 1500 mg/kg.
For the compound `C[C@H](N)C(=O)NCC(=O)NCCSSCCNC(=O)CNC(=O)[C@@H](C)N`, the DRF in the series with Mus musculus [1] was 1.35 and 1. The compound also returned an LD50 in series [2] of 1500 mg/kg.
With `NCC(=O)NCC(=O)NCCSSCCNC(=O)CNC(=O)CN`, the DRF was 1.1 and 1 in the series with Mus musculus [1]; 1 in the series on Mus musculus [3]. The compound further showed an LD50 in series [2] of 2000 mg/kg.
For the compound `CC(=O)SCCNC(=O)CNC(=O)CN`, the DRF in the series on Mus musculus [1] stood at 1.55. For the same compound, in series [2], the LD50 came out at 2400 mg/kg.
As to `CC(=O)SCCNC(=O)CN`, the DRF in the series on Mus musculus [1] is 1.4 and 1; in the series with Mus musculus [3], 1. This compound also returned an LD50 in series [2] of 1500 mg/kg.
In the series on Mus musculus [1], `C[C@H](NC(=O)CN)C(=O)NCCSSCCNC(=O)[C@@H](C)NC(=O)CN` showed a DRF of 1.1. This compound also yielded an LD50 in series [2] of 800 mg/kg.
`CC(=O)SCCNC(=O)[C@H](C)NC(=O)CN`: the DRF with Mus musculus [1] is 1.25; in the series with Mus musculus [3] it was 1. Also, the LD50 in series [2] amounted to 1500 mg/kg.

In general, LD50 refers to the dose at which mortality reaches 50%.
